# Test results reported in ChEMBL document CHEMBL1146275, “5-HT2C antagonists based on fused heterotricyclic templates: design, synthesis and biological evaluation” (Bioorg Med Chem Lett, 2007).
# Calls of active or inactive are those of the source. No cut-off for these calls is given here.
# Columns and labels:
# [1] = target: T1, 5-hydroxytryptamine receptor 2A (Homo sapiens, UniProt P28223); assay: Agonist activity at human 5HT2A receptor expressed in HEK293 cells by measuring intracellular calcium mobilization upto 10 uM; type: functional, cell-based
# [2] = target: T2, 5-hydroxytryptamine receptor 2C (Homo sapiens) (UniProt P28335); assay: Agonist activity at human 5HT2C receptor expressed in HEK293 cells by measuring intracellular calcium mobilization upto 10 uM; type: functional, cell-based
# T2 sequence (whole entry): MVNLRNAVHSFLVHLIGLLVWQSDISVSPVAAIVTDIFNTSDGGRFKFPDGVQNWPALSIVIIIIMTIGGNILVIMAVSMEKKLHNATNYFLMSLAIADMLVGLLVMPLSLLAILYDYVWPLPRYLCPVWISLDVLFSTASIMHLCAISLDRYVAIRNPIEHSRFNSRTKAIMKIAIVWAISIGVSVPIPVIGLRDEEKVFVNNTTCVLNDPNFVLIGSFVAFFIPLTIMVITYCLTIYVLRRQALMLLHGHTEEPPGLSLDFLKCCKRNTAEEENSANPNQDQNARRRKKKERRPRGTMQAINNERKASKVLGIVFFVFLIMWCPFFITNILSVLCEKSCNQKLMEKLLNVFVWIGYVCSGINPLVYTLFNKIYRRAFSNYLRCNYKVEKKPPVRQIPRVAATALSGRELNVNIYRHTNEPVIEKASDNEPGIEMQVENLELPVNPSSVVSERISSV
# [3] = target: T3, 5-hydroxytryptamine receptor 2B (Homo sapiens, UniProt P41595); assay: Agonist activity at human 5HT2B receptor expressed in HEK293 cells by measuring intracellular calcium mobilization upto 10 uM; type: functional, cell-based
# [4] = target: T3, 5-hydroxytryptamine receptor 2B; assay: Displacement of [3H]5-HT from human 5HT2B receptor expressed in HEK293 cells; type: cell-based
# [5] = target: T1, 5-hydroxytryptamine receptor 2A; assay: Displacement of [3H]ketanserin from human 5HT2A receptor expressed in HEK293 cells; type: cell-based
# [6] = target: T4, 5-hydroxytryptamine receptor 2C (Homo sapiens, UniProt P28335); assay: Displacement of [3H]mesulergine from human 5HT2C receptor expressed in HEK293 cells; type: cell-based
# T4 sequence (P28335 whole entry): T2 sequence (whole entry)
# [7] = target: T2, 5-hydroxytryptamine receptor 2C (Homo sapiens); assay: Antagonist activity at human 5HT2C receptor expressed in HEK293 cells by measuring intracellular calcium mobilization; type: functional, cell-based
# Method in brief: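 Antagonism measured as blockade of the 5-HT-evoked response at the human receptor, with affinity expressed as pKb.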
# [8] = Clearance in rat blood; type: ADME, organism-based; conditions: whole blood
# Method in brief: (§1)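 Male rats (n = 3) received a 1 mg free base/kg iv bolus (2 mL/kg) of a 0.5 mg free base/mL solution in 25% (v/v) aqueous PEG400 containing 5% (v/v) DMSO. Brain penetration was assessed at 1 h.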
# [9] = Bioavailability in rat at 3 mg/kg, po; type: ADME, organism-based; conditions: in vivo
# Method in brief: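 Oral dosing was 3 mg free base/kg by gavage (5 mL/kg) to male rats (n = 3), from 0.6 mg free base/mL in 0.5% w/v Methocel with 5% DMSO. The iv reference arm was 1 mg free base/kg as a bolus (2 mL/kg) in 25% (v/v) aqueous PEG400 with 5% (v/v) DMSO, n = 3.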
# [10] = Ratio of drug level in brain to plasma in rat; type: ADME; conditions: brain and plasma; method in brief: as §1
# T3 sequence (P41595 whole entry): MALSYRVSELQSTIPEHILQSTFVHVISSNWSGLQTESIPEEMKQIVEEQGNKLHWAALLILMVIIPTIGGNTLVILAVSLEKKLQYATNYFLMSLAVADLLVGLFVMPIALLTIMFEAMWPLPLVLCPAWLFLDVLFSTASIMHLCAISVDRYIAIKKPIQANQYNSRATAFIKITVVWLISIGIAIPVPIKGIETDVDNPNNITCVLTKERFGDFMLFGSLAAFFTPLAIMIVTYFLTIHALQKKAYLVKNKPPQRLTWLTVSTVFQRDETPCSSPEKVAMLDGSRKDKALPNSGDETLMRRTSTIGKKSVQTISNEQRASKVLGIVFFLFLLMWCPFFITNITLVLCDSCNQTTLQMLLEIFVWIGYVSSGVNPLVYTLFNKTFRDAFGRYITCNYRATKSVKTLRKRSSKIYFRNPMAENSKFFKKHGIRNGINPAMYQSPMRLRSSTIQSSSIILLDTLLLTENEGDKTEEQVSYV
# T1 sequence (P28223 whole entry): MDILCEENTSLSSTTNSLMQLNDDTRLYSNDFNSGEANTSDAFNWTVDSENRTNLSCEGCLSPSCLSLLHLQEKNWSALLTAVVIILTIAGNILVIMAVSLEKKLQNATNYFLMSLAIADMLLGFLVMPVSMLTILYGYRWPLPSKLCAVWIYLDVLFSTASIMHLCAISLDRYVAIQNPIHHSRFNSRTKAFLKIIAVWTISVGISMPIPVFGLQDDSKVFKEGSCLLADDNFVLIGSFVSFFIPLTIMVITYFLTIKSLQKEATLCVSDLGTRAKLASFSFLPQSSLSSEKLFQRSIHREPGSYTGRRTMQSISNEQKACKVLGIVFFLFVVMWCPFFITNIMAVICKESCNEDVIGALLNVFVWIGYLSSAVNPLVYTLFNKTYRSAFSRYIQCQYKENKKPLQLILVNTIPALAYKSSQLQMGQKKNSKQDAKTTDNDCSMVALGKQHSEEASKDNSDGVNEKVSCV
Structure (SMILES),Activity [1],Activity [2],Activity [3],Ki [4] [nM],Ki [5] [nM],Ki [6] [nM],pKb [7],clearance [8] [mL/min/kg],bioavailability [9] [%],Kp [10]
COc1ccc(N2C(=O)c3c(n(C)c4ccccc34)C2C)cc1OCCN1CCCCC1 (configuration not stated),inactive,inactive,inactive,,,,,,,
COc1ccc(N2Cc3c(c4ccc(F)cc4n3C)C2=O)cc1OCCN1CCC(C)CC1,inactive,inactive,inactive,251,251,15.8,7.5,,,
COc1ccc(N2Cc3c(c4cccc(F)c4n3C)C2=O)cc1OCCN1CCCCC1,inactive,inactive,inactive,,,,,,,
COc1ccc(N2Cc3sc4ccccc4c3C2=O)cc1OCCN1CCC(C)CC1,inactive,inactive,inactive,200,> 794,1.58,8.7,,,
COc1ccc(N2Cc3c(c4cc(F)ccc4n3C)C2=O)cc1OCCN1CCC(C)CC1,inactive,inactive,inactive,63.1,158,2.51,8.6,,,
COc1ccc(N2Cc3c(c4cccc(F)c4n3C)C2=O)cc1OCCN1CCC(C)CC1,inactive,inactive,inactive,31.6,251,2.51,,,,
COc1ccc(N2Cc3c(c4ccc(Cl)cc4n3C)C2=O)cc1OCCN1CCC(C)CC1,inactive,inactive,inactive,200,251,3.98,,,,
COc1ccc(N2Cc3c(c4cc(Cl)c(Cl)cc4n3C)C2=O)cc1OCCN1CCC(C)CC1,inactive,inactive,inactive,,,,,,,
COc1ccc2c(c1)c1c(n2C)CN(c2ccc(OC)c(OCCN3CCC(C)CC3)c2)C1=O,inactive,inactive,inactive,,,,,,,
COc1ccc(N2Cc3cc4ccccc4cc3C2=O)cc1OCCN1CCCCC1,inactive,inactive,inactive,,,,,,,
COc1ccc(N2Cc3sc4ccccc4c3C2=O)cc1OCCN1CCCCC1,inactive,inactive,inactive,> 631,398,3.16,,,,

# Further lines, results first:
Activity [1],Activity [2],Activity [3],Ki [4] [nM],Ki [5] [nM],Ki [6] [nM],pKb [7],clearance [8] [mL/min/kg],bioavailability [9] [%],Kp [10],Structure (SMILES)
inactive,inactive,inactive,> 10000,> 10000,12.6,,,,,COc1ccc(N2Cc3c(c4ccc(F)cc4n3C)C2=O)cc1OCCN1CCCCC1
inactive,inactive,inactive,200,501,6.31,,,,,COc1ccc(N2Cc3c(c4cc(Cl)c(Cl)cc4n3C)C2=O)cc1OCCN1CCCCC1
inactive,inactive,inactive,39.8,126,3.16,8.6,23,44,1,COc1ccc(N2Cc3c(c4cc(Cl)ccc4n3C)C2=O)cc1OCCN1CCC(C)CC1
inactive,inactive,inactive,794,1000,31.6,,,,,COc1ccc2c(c1)c1c(n2C)CN(c2ccc(OC)c(OCCN3CCCCC3)c2)C1=O
inactive,inactive,inactive,200,501,6.31,,53,15,,COc1ccc(N2Cc3c(c4ccccc4n3C)C2=O)cc1OCCN1CCCCC1.Cl
inactive,inactive,inactive,,,,,,,,COc1ccc(N2Cc3c(c4cc(F)ccc4n3C)C2=O)cc1OCCN1CCCCC1
inactive,inactive,inactive,> 1000,158,2.51,,39,21,,COc1ccc(N2Cc3c(c4cc(Cl)ccc4n3C)C2=O)cc1OCCN1CCCCC1
inactive,inactive,inactive,158,316,5.01,,,,,COc1ccc(N2Cc3c(c4ccc(Cl)cc4n3C)C2=O)cc1OCCN1CCCCC1
